Assay results as given in ChEMBL document CHEMBL1629614, “Inhibition of methionyl-tRNA synthetase by REP8839 and effects of resistance mutations on enzyme activity” (Antimicrob Agents Chemother, 2009).

Key:
[1] = compound: C=C(F)c1sc(CNCCCNc2cc(=O)c3ccccc3[nH]2)c(C)c1Br; test: Activity of Staphylococcus aureus MetRS V108M mutant by ATP:PPi exchange assay in presence of methionine
Method in brief: (§1)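 Purified S. aureus MetRS (wild type or mutant; E. coli-expressed, ammonium sulfate cut, anion exchange) at 30 nM. ATP:PPi exchange at 30°C in 100 mM Tris-HCl pH 8.0, 5–10 mM Mg acetate, 80 mM KCl, 2.5 mM DTT, [32P]PPi plus cold PPi equal to ATP. Quenched with EDTA over 1–10 min, PEI-cellulose TLC, phosphorimager. Initial velocities versus varied ATP or methionine fit to Michaelis-Menten.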

[2] = compound: C=C(F)c1sc(CNCCCNc2cc(=O)c3ccccc3[nH]2)c(C)c1Br; test: Ratio of Kcat to Km for Staphylococcus aureus MetRS V108M mutant in presence of ATP
Method in brief: (§2)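 Purified recombinant S. aureus MetRS (30 nM) was assayed by ATP:PPi exchange at 30°C in Tris pH 8.0 with Mg acetate, KCl and DTT. [32P]PPi was matched to ATP, and ATP or methionine was varied. Time points from 1 to 10 min were quenched with EDTA, separated by PEI-cellulose TLC and read by phosphorimager. Initial rates were fitted to Michaelis-Menten.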

[3] = compound: C=C(F)c1sc(CNCCCNc2cc(=O)c3ccccc3[nH]2)c(C)c1Br; test: Ratio of Kcat to Km for Staphylococcus aureus MetRS V108M mutant in presence of methionine; method in brief: as §2
[4] = compound: C=C(F)c1sc(CNCCCNc2cc(=O)c3ccccc3[nH]2)c(C)c1Br; test: Activity of streptococcus aureus MetRS V108M mutant by scintillation proximity assay in presence of tRNA; details: Staphylococcus aureus
[5] = compound: C=C(F)c1sc(CNCCCNc2cc(=O)c3ccccc3[nH]2)c(C)c1Br; test: Ratio of Kcat to Km for Staphylococcus aureus MetRS V108M mutant in presence of tRNA
Method in brief: (§3)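 Purified recombinant S. aureus MetRS was assayed by tRNA aminoacylation at 30°C for 1 to 7.5 min to obtain initial rates. Buffer was Tris pH 8.0 with Mg acetate, 2.5 mM ATP, KCl, DTT, BSA, [3H]methionine and crude E. coli tRNA. Reactions were EDTA-stopped, and charged tRNA was read by scintillation proximity with polylysine beads at pH 2.0.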

[6] = compound: C=C(F)c1sc(CNCCCNc2cc(=O)c3ccccc3[nH]2)c(C)c1Br; test: Activity of Staphylococcus aureus MetRS V108M mutant by ATP:PPi exchange assay in presence of ATP; method in brief: as §1
[7] = compound: C=C(F)c1sc(CNCCCNc2cc(=O)c3ccccc3[nH]2)c(C)c1Br; test: Activity of Staphylococcus aureus MetRS I57N, V242F mutant by ATP:PPi exchange assay in presence of methionine; method in brief: as §1
[8] = compound: C=C(F)c1sc(CNCCCNc2cc(=O)c3ccccc3[nH]2)c(C)c1Br; test: Ratio of Kcat to Km for Staphylococcus aureus MetRS I57N V242F mutant in presence of ATP; method in brief: as §2
[9] = compound: C=C(F)c1sc(CNCCCNc2cc(=O)c3ccccc3[nH]2)c(C)c1Br; test: Ratio of Kcat to Km for Staphylococcus aureus MetRS I57N V242F mutant in presence of methionine; method in brief: as §2
[10] = compound: C=C(F)c1sc(CNCCCNc2cc(=O)c3ccccc3[nH]2)c(C)c1Br; test: Activity of streptococcus aureus MetRS I57N, V242F mutant by scintillation proximity assay in presence of tRNA; details: Staphylococcus aureus
[11] = compound: C=C(F)c1sc(CNCCCNc2cc(=O)c3ccccc3[nH]2)c(C)c1Br; test: Ratio of Kcat to Km for Staphylococcus aureus MetRS I57N V242F mutant in presence of tRNA; method in brief: as §3
[12] = compound: C=C(F)c1sc(CNCCCNc2cc(=O)c3ccccc3[nH]2)c(C)c1Br; test: Activity of Staphylococcus aureus MetRS I57N, V242F mutant by ATP:PPi exchange assay in presence of ATP; method in brief: as §1

| Protein | Km [1] [µM] | kcat [1] [s⁻¹] | kcat/Km [2] [M⁻¹ s⁻¹] | kcat/Km [3] [M⁻¹ s⁻¹] | Km [4] [µM] | kcat [4] [s⁻¹] | kcat/Km [5] [M⁻¹ s⁻¹] | Km [6] [µM] | Km [7] [µM] | kcat [7] [s⁻¹] | kcat/Km [8] [M⁻¹ s⁻¹] | kcat/Km [9] [M⁻¹ s⁻¹] | Km [10] [µM] | kcat [10] [s⁻¹] | kcat/Km [11] [M⁻¹ s⁻¹] | Km [12] [µM] |
| --- | --- | --- | --- | --- | --- | --- | --- | --- | --- | --- | --- | --- | --- | --- | --- | --- |
| Methionine--tRNA ligase (Staphylococcus aureus subsp. aureus MW2), Q8NY00 V108M (protein) MAKETFYITTPIYYPSGNLHIGHAYSTVAGDVIARYKRMQGYDVRYLTGTDEHGQKIQEKAQKAGKTEIEYLDEMIAGIKQLWAKLEISNDDFIRTTEERHKHVVEQMFERLLKQGDIYLGEYEGWYSVPDETYYTESQLVDPQYENGKIIGGKSPDSGHEVELVKEESYFFNISKYTDRLLEFYDQNPDFIQPPSRKNEMINNFIKPGLADLAVSRTSFNWGVHVPSNPKHVVYVWIDALVNYISALGYLSDDESLFNKYWPADIHLMAKEIVRFHSIIWPILLMALDLPLPKKVFAHGWILMKDGKMSKSKGNVVDPNILIDRYGLDATRYYLMRELPFGSDGVFTPEAFVERTNFDLANDLGNLVNRTISMVNKYFDGELPAYQGPLHELDEEMEAMALETVKSYTESMESLQFSVALSTVWKFISRTNKYIDETTPWVLAKDDSQKDMLGNVMAHLVENIRYAAVLLRPFLTHAPKEIFEQLNINNPQFMEFSSLEQYGVLTESIMVTGQPKPIFPRLDSEAEIAYIKESMQPPATEEEKEEIPSKPQIDIKDFDKVEIKAATIINAEHVKKSDKLLKIQVDLDSEQRQIVSGIAKFYTPDDIIGKKVAVVTNLKPAKLMGQKSEGMILSAEKDGVLTLVSLPSAIPNGAVIK | 140 | 15 | 23000 | 110000 | 3.2 | 0.74 | 230000 | 650 |  |  |  |  |  |  |  |  |
| Methionine--tRNA ligase (Staphylococcus aureus subsp. aureus MW2), Q8NY00 I57N,V242F (protein) MAKETFYITTPIYYPSGNLHIGHAYSTVAGDVIARYKRMQGYDVRYLTGTDEHGQKNQEKAQKAGKTEIEYLDEMIAGIKQLWAKLEISNDDFIRTTEERHKHVVEQVFERLLKQGDIYLGEYEGWYSVPDETYYTESQLVDPQYENGKIIGGKSPDSGHEVELVKEESYFFNISKYTDRLLEFYDQNPDFIQPPSRKNEMINNFIKPGLADLAVSRTSFNWGVHVPSNPKHVVYVWIDALFNYISALGYLSDDESLFNKYWPADIHLMAKEIVRFHSIIWPILLMALDLPLPKKVFAHGWILMKDGKMSKSKGNVVDPNILIDRYGLDATRYYLMRELPFGSDGVFTPEAFVERTNFDLANDLGNLVNRTISMVNKYFDGELPAYQGPLHELDEEMEAMALETVKSYTESMESLQFSVALSTVWKFISRTNKYIDETTPWVLAKDDSQKDMLGNVMAHLVENIRYAAVLLRPFLTHAPKEIFEQLNINNPQFMEFSSLEQYGVLTESIMVTGQPKPIFPRLDSEAEIAYIKESMQPPATEEEKEEIPSKPQIDIKDFDKVEIKAATIINAEHVKKSDKLLKIQVDLDSEQRQIVSGIAKFYTPDDIIGKKVAVVTNLKPAKLMGQKSEGMILSAEKDGVLTLVSLPSAIPNGAVIK |  |  |  |  |  |  |  |  | 20 | 14 | 17000 | 700000 | 10 | 0.124 | 12000 | 810 |
